Consider one substance from paper PMC11913021 (Journal of Medicinal Chemistry, 2024).

Assay [1] addresses T1, PLD1 (Homo sapiens, UniProt Q13393).
T1 sequence (Q13393 1-1074): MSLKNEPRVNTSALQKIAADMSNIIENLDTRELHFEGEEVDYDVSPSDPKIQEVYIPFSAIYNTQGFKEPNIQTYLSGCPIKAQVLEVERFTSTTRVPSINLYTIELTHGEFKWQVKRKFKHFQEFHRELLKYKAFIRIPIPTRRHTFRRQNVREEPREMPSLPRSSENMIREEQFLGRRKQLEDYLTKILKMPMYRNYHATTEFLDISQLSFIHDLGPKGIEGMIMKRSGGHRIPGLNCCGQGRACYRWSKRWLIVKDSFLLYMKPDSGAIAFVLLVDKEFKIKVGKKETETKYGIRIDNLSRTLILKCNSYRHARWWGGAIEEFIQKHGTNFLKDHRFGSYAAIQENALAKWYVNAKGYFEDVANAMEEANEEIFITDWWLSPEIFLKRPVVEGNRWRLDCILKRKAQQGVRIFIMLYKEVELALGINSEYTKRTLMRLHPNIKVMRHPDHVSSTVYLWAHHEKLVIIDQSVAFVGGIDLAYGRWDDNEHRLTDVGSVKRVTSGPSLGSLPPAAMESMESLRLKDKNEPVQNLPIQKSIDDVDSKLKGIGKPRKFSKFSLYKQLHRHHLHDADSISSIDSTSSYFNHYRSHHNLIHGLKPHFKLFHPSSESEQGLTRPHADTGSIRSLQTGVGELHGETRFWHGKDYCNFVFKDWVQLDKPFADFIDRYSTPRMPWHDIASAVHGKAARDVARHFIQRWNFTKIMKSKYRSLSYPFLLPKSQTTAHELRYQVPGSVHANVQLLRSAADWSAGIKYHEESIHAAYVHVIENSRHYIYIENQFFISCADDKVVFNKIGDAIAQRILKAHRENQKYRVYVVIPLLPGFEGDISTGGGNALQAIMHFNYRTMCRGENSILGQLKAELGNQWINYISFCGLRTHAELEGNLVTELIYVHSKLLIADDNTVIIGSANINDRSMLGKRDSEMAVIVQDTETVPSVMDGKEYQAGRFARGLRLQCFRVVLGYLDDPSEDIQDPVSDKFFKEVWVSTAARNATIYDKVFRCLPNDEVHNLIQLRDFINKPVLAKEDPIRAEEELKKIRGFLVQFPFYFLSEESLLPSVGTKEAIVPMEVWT
Put plainly: PLD activity in PLD1-overexpressing A549 cells. In kind it is cell-based.

For assay [2], the system named is EGFR-RAS-mediated signaling pathways. The assay can be described thus: Immunoblot of RAS downstream molecules in EGF-stimulated A549 cells. In kind it is cell-based. The method in brief: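 Lysates made in passive buffer with protease and phosphatase inhibitor cocktail, boiled 5 min, then separated by SDS-PAGE and transferred to PVDF. Membranes blocked in TBS-T with 5% BSA and probed overnight at 4 °C for phospho- and total Akt, ERK and IκBα. HRP-conjugated secondary antibodies and chemiluminescence were used for detection.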
A general note: A western blot detects proteins with antibodies after separation by electrophoresis.

Assay [3] deals with A549 cells. The assay can be described thus: Colony-forming assay. Format: cell-based. The method in brief:
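Cells seeded at 500–1,000 per well; test compound added 48 h after seeding, with 48 h exposure. Medium was changed every 3 days and cultures kept 10 days. Colonies were fixed in 4% PFA for 20 min, stained with crystal violet for 30 min, and counted by image analysis.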

Assay [4] relates to LLC mouse lung cells. Put plainly: LLC lung cancer syngeneic model in C57BL/6 mice. In kind it is in vivo. The method in brief: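 Male C57BL/6 mice (6 weeks old) received 3 × 10^5 LLC cells in PBS subcutaneously in the flank. From day 7 they were randomised to vehicle PO daily or test compound 10 mg/kg PO every other day, for 3 weeks. Tumour IHC used citrate antigen retrieval, blocking with 0.3% H2O2 and 2.5% horse serum, primary antibodies overnight at 4 °C, HRP/ABC with DAB, and hematoxylin counterstain. CD163 was assessed by immunofluorescence.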

Assay [5] relates to A549 cells. Put plainly: Cell apoptosis assay. In kind it is cell-based. The settings on record: flow cytometry and caspase-3 activity assay. The method in brief: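 Apoptosis detected by Annexin V-FITC staining and flow cytometry. For caspase-3, cells were grown to about 40% density and given test compound, or the inhibitor Ac-DEVD-CHO, at 10 μM for 48 h. After a PBS wash, 1 μM NucView 488 caspase-3 substrate was added for 30 min at RT, then 1 μM Hoechst 33342. Both fluorescences were read on a plate reader.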

Assay [6] has as its target T2, L425A mutant PLD1 (Homo sapiens, UniProt Q13393, L425A).
T2 sequence (Q13393 1-1036 isoform Q13393-2 L425A): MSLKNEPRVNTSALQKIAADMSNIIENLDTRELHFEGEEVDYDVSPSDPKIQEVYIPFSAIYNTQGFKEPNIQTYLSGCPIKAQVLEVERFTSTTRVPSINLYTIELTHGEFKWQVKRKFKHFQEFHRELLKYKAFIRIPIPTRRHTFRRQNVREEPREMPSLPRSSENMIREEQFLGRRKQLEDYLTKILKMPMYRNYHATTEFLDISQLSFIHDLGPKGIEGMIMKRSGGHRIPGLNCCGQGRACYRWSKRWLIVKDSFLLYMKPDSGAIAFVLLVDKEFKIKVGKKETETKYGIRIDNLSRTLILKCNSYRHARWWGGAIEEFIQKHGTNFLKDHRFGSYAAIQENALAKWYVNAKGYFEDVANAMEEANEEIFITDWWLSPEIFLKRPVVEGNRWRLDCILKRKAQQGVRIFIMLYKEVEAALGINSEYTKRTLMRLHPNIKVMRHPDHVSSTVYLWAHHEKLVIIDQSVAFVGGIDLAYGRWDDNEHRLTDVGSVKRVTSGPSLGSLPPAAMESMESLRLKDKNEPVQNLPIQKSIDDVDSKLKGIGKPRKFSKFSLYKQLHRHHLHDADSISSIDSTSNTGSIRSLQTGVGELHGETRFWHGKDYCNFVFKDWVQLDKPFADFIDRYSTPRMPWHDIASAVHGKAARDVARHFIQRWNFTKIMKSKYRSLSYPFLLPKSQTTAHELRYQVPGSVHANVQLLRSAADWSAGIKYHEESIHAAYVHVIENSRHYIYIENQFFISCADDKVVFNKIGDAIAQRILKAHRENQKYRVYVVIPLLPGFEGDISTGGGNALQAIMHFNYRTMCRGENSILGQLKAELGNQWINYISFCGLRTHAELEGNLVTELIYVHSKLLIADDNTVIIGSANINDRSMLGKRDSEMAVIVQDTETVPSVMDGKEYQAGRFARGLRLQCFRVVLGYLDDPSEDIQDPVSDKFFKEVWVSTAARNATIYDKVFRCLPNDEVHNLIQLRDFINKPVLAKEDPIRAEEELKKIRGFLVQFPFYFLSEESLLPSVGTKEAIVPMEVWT
Put plainly: PLD activity assay in L425A mutant PLD1-transfected cells. In kind it is cell-based.

Where [7] appears, read: tumor tissue immunofluorescence.

On to “N-(3,5-Bis(trifluoromethyl)phenyl)-3-(1H-indol-3-yl)propanamide [3r]”, for which the PLD1 activity entry in assay [1] is “selectively suppressed”. Also, in assay [2], the “phospho-Akt, phospho-ERK, and phospho-IkBα levels” value is reported as “markedly reduced”. The colony formation entry in assay [3] was “significantly inhibited”. Further, the tumor formation entry in assay [4] (10 mg/kg PO every other day, C57BL/6, LLC) was “significantly attenuated”. In addition, in assay [4] (IHC), the “apoptosis in tumor tissue (active caspase 3 IHC)” value is on record as “enhanced” and the “proliferation in tumor tissue (Ki67 IHC)” value is recorded as “reduced”. For the same substance, in assay [4] (tumor tissue IHC), the “expression of ’eat-me’ signals (calreticulin)” value is recorded as “increased”; the “levels of RAS and downstream molecules (p-ERK, p-Akt, p-IKBα)” value is on record as “decreased”; the “levels of ’don’t eat-me’ signals (CD47, CD24, PD-L1)” value was “reduced”. In addition, in assay [4] (setting [7]), the “population of CD4^+ and IL-17^+ Th17 cells” value was “increased”; the “population of CD80^+ pro-inflammatory M1 macrophages” value is reported as “increased”; the “population of CD163^+ anti-inflammatory M2 macrophages” value was “decreased”; the “population of cytotoxic CD8^+ T cells” value is given as “increased”. Moreover, in assay [4] (tumor-bearing mice vs vehicle), the “size and weight of the spleen” value is reported as “recovered”. For the same substance, in assay [5], the “apoptosis of A549 cells” value is on record as “induced”. For the same substance, the PLD activity result in assay [6] is reported as “significantly suppressed”.
